pIC50: −log10 of the molar value.
Experiments:
GNS (G411 and G362) = experiment: Flow cytometric cell-cycle analysis of DNA content; assay type: cell-based, human
Summary of the method: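 GNS lines G411 and G362 were grown as adherent monolayers in serum-free medium. They were exposed to test compounds (DRD4 antagonists) at 10 µM or 25 µM, alongside DMSO control, for 48 hr. DNA-content cell-cycle distribution was then analysed.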

[1] = system: patient-derived GBM neural stem cells (GNS); experiment: Proliferation assay, dose-response series; assay type: cell-based, human; settings: for selectivity toward GNS and NS compared with fibroblasts: IC50 of BJ/IC50 of any NS or GNS with the lowest IC50, dose series 0.39–50 µM; for pIC50: read-out: potency (IC50) toward GNS, panel of six GNS lines
DRD4 receptor = target: T1, DRD4 receptor (Homo sapiens, UniProt P21917); experiment: Block of forskolin-induced cAMP response by DRD4 agonist; assay type: cell-based; settings: G362 cells, pretreatment 30 µM, then forskolin 30 µM
T1 sequence (P21917 1-419): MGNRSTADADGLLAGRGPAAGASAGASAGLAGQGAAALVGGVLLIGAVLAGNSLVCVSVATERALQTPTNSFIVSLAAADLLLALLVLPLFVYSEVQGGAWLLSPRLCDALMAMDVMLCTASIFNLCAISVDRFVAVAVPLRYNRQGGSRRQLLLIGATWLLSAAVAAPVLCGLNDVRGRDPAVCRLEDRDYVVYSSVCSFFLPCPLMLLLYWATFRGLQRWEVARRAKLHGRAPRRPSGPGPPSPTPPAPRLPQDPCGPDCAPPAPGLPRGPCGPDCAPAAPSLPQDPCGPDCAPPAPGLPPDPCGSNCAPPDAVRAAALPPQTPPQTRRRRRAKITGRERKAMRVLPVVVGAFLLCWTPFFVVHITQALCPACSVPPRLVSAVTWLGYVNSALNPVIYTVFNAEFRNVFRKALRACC

GNS, NS and BJ lines = experiment: Primary screen of neuroactive compounds, growth inhibition; assay type: cell-based, human; settings: 5 µM, 5 days; hit = greater than 20% growth inhibition vs DMSO
Summary of the method: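 A 680-compound neuroactive library was screened at 5 µM for 5 days against three human GNS lines, two neural stem cell (NS) lines and BJ fibroblasts. GNS and NS lines were grown as adherent serum-free monolayers. Growth inhibition was calculated relative to DMSO control; a primary hit caused >20% inhibition.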

[2] = system: G362 cells injected intracranially; experiment: Intracranial G362 xenograft survival in NSG mice; assay type: in vivo, mouse
[3] = system: subcutaneous implanted tumor (G362); experiment: Subcutaneous GNS xenograft in NSG mice; assay type: in vivo, mouse; settings: 20 mg/kg intraperitoneally; for reduction of average tumor weight at the endpoint: 5 days on, 2 days off, vs vehicle
GNS (G362 and G411) = experiment: LC3B+ puncta immunofluorescence; assay type: cell-based, human; settings: 48 hr; L-741,742 10 µM, PNU 96415E 25 µM
Summary of the method: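 Adherent, serum-free GNS cultures (G362, G411) were exposed for 48 hr to test compounds (DRD4 antagonists) at 10 µM or 25 µM, or DMSO. LC3B was immunostained, and cells with large LC3B+ puncta were counted (>200 cells per group). Results are the fraction of cells; n = 3, mean ± SEM, unpaired one-tailed t test.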

G362 = experiment: Combination index with TMZ; assay type: cell-based, human; settings: in combination with TMZ
Summary of the method: (§1)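 Patient-derived glioblastoma stem cell (GNS) cultures were exposed to temozolomide combined with a test compound (DRD4 antagonist). The combination index (CI) was calculated and plotted against fraction affected (Fa) to judge the interaction.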

G481 = experiment: Combination index with TMZ; assay type: cell-based, human; settings: in combination with TMZ
Summary of the method: as §1

[4] = system: normal human NS lines (hf5205 and hf6539); experiment: Neuronal differentiation of normal NS; assay type: cell-based; settings: with sequential withdrawal of EGF and FGF; VGlut1 expression
[5] = system: non-NS control cells (BJ, Daoy, U-2 OS, C8-D1A); experiment: Proliferation assay in non-NS control cell lines; assay type: cell-based; settings: highest concentration tested 50 µM
adenylate cyclase = experiment: Forskolin-induced cAMP response in GNS; assay type: cell-based, human; settings: G362 cells, forskolin 30 µM
Summary of the method: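 G362 GNS cells were stimulated with forskolin (30 µM) to activate adenylate cyclase. Forskolin was given alone or after pretreatment with a DRD4-selective agonist (30 µM). cAMP level was expressed as fold change versus control; n = 3, mean ± SEM.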

`CCN(CC)CCCC(C)Nc1ccnc2cc(Cl)ccc12` (stereo not shown) [chloroquine] was tested, and the cell-cycle effect (GNS (G411 and G362)) was “G0/G1 arrest”.
For `CCN(CC)CCOc1ccc(Cc2ccccc2)cc1` [N,N-diethyl-2-(4-(phenylmethyl)phenoxy) ethanamine], the “selectivity toward GNS and NS compared with fibroblasts” value (“selectivity toward GNS and NS” below) [1] was “more than 8 fold”.
With `CN1[C@@H]2CC[C@H]1C[C@@H](OC(=O)c1cc(Cl)cc(Cl)c1)C2` [MDL-72222] the “selectivity toward GNS and NS” value [1] was “more than 8 fold”.
`Cc1cccc(NC(=O)CN2CCC(c3ccccn3)CC2)c1` [A412997] was tested, and the “block of forskolin-induced cAMP response” value (DRD4 receptor) was 31.3%.
`Clc1ccc(N2CCN(Cc3c[nH]c4ncccc34)CC2)cc1` [L-745,870] was tested, and the pIC50 [1] was 5.21 to 5.51.
For `CCC(Oc1ccc(Cl)cc1)C(=O)OC1CC2CCC(C1)N2C` (racemic) [(±)-tropanyl-2-(4-chlorophenoxy)butanoate], the “selectivity toward GNS and NS” value [1] was “more than 8 fold”.
In the case of `Nc1ccc(CCN2CCN(c3cccc(C(F)(F)F)c3)CC2)cc1` [LY-165,163], the “selectivity toward GNS and NS” value [1] was “more than 8 fold”.
In the case of `CN1CCN(CCCN2c3ccccc3Sc3ccc(C(F)(F)F)cc32)CC1` [trifluoperazine], the primary screen result (GNS, NS and BJ lines) was “hits”.
With `Cc1c(C2CCN(CCc3ccccc3)CC2)noc1-c1ccc(Cl)cc1` [L-741,742] the survival over control ([2]; 25 mg/kg alone, treatment from 1 week after engraftment) was “modest but significant benefit in survival”, the “survival compared with TMZ alone” value ([2]; 25 mg/kg combined with TMZ (25 or 12.5 mg/kg gavage)) was “significantly improved survival” and the “tumor volume growth vs vehicle control” value [3] was “much slower growth”. For the same molecule, the “reduction of average tumor weight at the endpoint” value [3] was 40.9%, the “cells showing large LC3B+ puncta” value (GNS (G362 and G411)) was “more than 50%” and the “lowest combination index (CI) value” (G362) was 0.29. The “lowest combination index (CI) value” (G481) was 0.28, the “neuronal differentiation of NS” value [4] was “dramatically enhanced neuronal differentiation” and the cell-cycle effect (GNS (G411 and G362)) was “G0/G1 arrest”. The “selectivity against GNS compared with NS” value [1] was 8 fold, the “selectivity toward GNS and NS” value [1] was “more than 8 fold” and the pIC50 [1] was 5.21 to 5.82.
In the case of `Cc1cc(C)cc(C(=O)OC2CC3CCC(C2)N3C)c1` (stereo not shown) [tropanyl 3,5-dimethylbenzoate], the “selectivity toward GNS and NS” value [1] was “more than 8 fold”.
For `CC(C(O)c1ccc(O)cc1)N1CCC(Cc2ccccc2)CC1.CC(C(O)c1ccc(O)cc1)N1CCC(Cc2ccccc2)CC1.O=C(O)C(O)C(O)C(=O)O` (stereo not shown) [ifenprodil tartrate], the “selectivity against GNS compared with NS” value [1] was 8 fold and the “selectivity toward GNS and NS” value [1] was “more than 8 fold”.
In the case of `Cl.Cl.Fc1ccc(N2CCN(CCC3OCCc4ccccc43)CC2)cc1` (stereo not shown) [PNU 96415E], the “sensitivity of non-NS control cells” value [5] was “not sensitive even at the highest concentration tested”, the “tumor volume growth vs vehicle control” value [3] was “much slower growth” and the “reduction of average tumor weight at the endpoint” value [3] was 44.3%. The “cells showing large LC3B+ puncta” value (GNS (G362 and G411)) was “more than 50%”, the “lowest combination index (CI) value” (G362) was 0.56 and the “lowest combination index (CI) value” (G481) was 0.32. For the same molecule, the cell-cycle effect (GNS (G411 and G362)) was “G0/G1 arrest”, the “selectivity against GNS compared with NS” value [1] was 8 fold and the “selectivity toward GNS and NS” value [1] was “more than 8 fold”. For the same molecule, the pIC50 [1] was 5.20.
With `CSc1ccc2c(c1)N(CCC1CCCCN1C)c1ccccc1S2` (stereo not shown) [thioridazine] the primary screen result (GNS, NS and BJ lines) was “hits”.
PD 168568 was tested, and the pIC50 [1] was 4.30 to 4.60.
With `C=C[C@@]1(C)CC(=O)[C@]2(O)[C@@]3(C)[C@@H](O)CCC(C)(C)[C@@H]3[C@H](O)[C@H](OC(C)=O)[C@@]2(C)O1` [Forskolin, forskolin] the “increase in cAMP concentration” value (adenylate cyclase) was 2.1 fold.
In the case of `O=C(NOC[C@H](O)CO)c1ccc(F)c(F)c1Nc1ccc(I)cc1F` [PD 0325901], the cell-cycle effect (GNS (G411 and G362)) was “G0/G1 arrest”.
